As a reminder, the Inhibition is how much of the control response was suppressed. As usually defined, the inhibition in vivo is the drop in the measured response relative to a control, in per cent. For orientation: pIC50 means −log10 of the IC50, conventionally taken in molar units. A high value points to a low IC50.

pIC50: −log10 of the molar value. Activity calls are given as the source filed them. No cut-off for these calls is given here.

The first assay is filed under the species Canis familiaris. The assay can be described thus: PAF-antagonist activity in dog platelets by PAF-binding assay; No significant inhibition at 1000 nM. The assay is classed as functional, Canis lupus familiaris.
Settings: not given
In the case of `Cc1nnc2n1-c1cc(C#CCN3C(=O)c4ccccc4C3=O)ccc1C(c1ccccc1F)=NC2`, the IC50 entry is “Not Active”.

A further assay concerns Cavia porcellus. The assay can be described thus: Inhibition of PAF-induced bronchoconstriction in the guinea pig after administration (1 mg/kg) intravenously at two-hourpretreatment time.
Settings: not given
The assay is classed as functional.
On to `CCc1nnc2n1-c1ccc(C#CCN3C(=O)c4ccccc4C3=O)cc1C(c1ccccc1F)=NC2`, for which the Inhibition was 30%.

For the next assay, the system named is Cavia porcellus. Kind of assay: Inhibitory activity at 0.03 mg/kg was determined against PAF-induced bronchoconstriction in guinea pig. Format: functional.
Settings: not given
In a few lines: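 Duration-of-action test: single 0.03 mg/kg oral dose given 24 h before iv PAF challenge (1 µg/kg) in ventilated, paralysed guinea pigs. Percent inhibition of the tracheal pressure rise versus vehicle controls. Values are means ± SEM.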
`Cc1nnc2n1-c1sc(C#CCN3Cc4cccc5cccc(c45)C3=O)cc1C(c1ccccc1Cl)=NC2` registered an inhibition in vivo at 0.03 mg/kg of 60%. Same read-out and setting: the same measure for `Cc1nnc2n1-c1sc(C#CCn3c4c(c5ccccc53)CCCCC4)cc1C(c1ccccc1Cl)=NC2`: 8%. On the same count and under the same terms, under `Cc1nnc2n1-c1sc(C#CCn3c4c(c5ccccc53)CCCC4)cc1C(c1ccccc1Cl)=NC2` stands 75%.

In the case of `Cc1nnc2n1-c1sc(C#CCN3C(=O)Cn4ccc5c(Cl)ccc3c54)cc1C(c1ccccc1Cl)=NC2`, the inhibition in vivo at 0.03 mg/kg was 0%. Still for that read-out and setting: the same measure for `Cc1nnc2n1-c1sc(C#CCn3c(=O)c4ccccc4c4ccccc43)cc1C(c1ccccc1Cl)=NC2`: 75%.

In another assay the test system is Cavia porcellus. The assay can be described thus: Inhibition of PAF-induced bronchoconstriction in the guinea pig after intravenous administration after one-minute pretreatment time; No significant inhibition at 1 mg/kg. The assay is classed as functional, organism-based. Also on record: dose 1 mg/kg.
Settings: not given
On to `Cc1nnc2n1-c1sc(C#CCn3c(=O)c4ccccc4c4ccccc43)cc1C(c1ccccc1Cl)NC2=O` (configuration not stated), for which the ID50 result was “inactive”.

The next assay deals with Cavia porcellus. The assay can be described thus: Compound was measured by using PAF-induced Bronchoconstriction assay in the guinea pig after administration orally after two-hour pretreatment time. The assay is classed as functional. The note with it: po, read-out: ID50 (the source's name). A digest of the protocol: (§1)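 Guinea pigs dosed orally with drug or vehicle 2 h before iv PAF challenge (1 µg/kg, maximal constrictory dose). Propranolol given 5 min before PAF, succinylcholine (1.2 mg/kg iv) to stop breathing, animals ventilated. Read-out is tracheal pressure change, averaged over 3 control and 3 treated animals.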
For the compound `Cc1nnc2n1-c1sc(C#CCN3C(=O)CCc4ccccc43)cc1C(c1ccccc1Cl)=NC2`, the ED50 was found to be 0.02 mg/kg.

The next assay deals with Cavia porcellus. The assay can be described thus: Inhibition of PAF-induced bronchoconstriction in guinea pig after oral administration after two-hour pretreatment time. The note with it: read-out: ID50 (the source's name). Format: functional. A digest of the protocol: as §1
As for `Cc1nnc2n1-c1sc(C#CCn3c(=O)c4ccccc4c(=O)c4ccccc43)cc1C(c1ccccc1Cl)=NC2`, the ED50 is 0.03 mg/kg.

On to `Cc1nnc2n1-c1sc(C#CCN3C(=O)CCc4ccc(Cl)cc43)cc1C(c1ccccc1Cl)=NC2`, for which the ED50 stood at 0.1 mg/kg. The same measure, in the same setting: under `Cc1nnc2n1-c1sc(C#CCn3c(=O)n(CCN(C)C)c4ccccc43)cc1C(c1ccccc1Cl)=NC2` stands 0.2 mg/kg; under `Cc1nnc2n1-c1sc(C#CCN3C(=O)COc4ccc(Cl)cc43)cc1C(c1ccccc1Cl)=NC2`, 0.05 mg/kg; under `Cc1nnc2n1-c1sc(C#CCn3c(=O)c4ccccc4c4ccccc43)cc1C(c1ccccc1Cl)=NC2O` (configuration not stated), 0.07 mg/kg. On the same count and under the same terms, the same measure for `Cc1nnc2n1-c1ccc(C#CCN3C(=O)CCc4ccccc43)cc1C(c1ccccc1F)=NC2`: 0.4 mg/kg; for `Cc1nnc2n1-c1sc(C#CCN3C(=O)COc4cc(F)ccc43)cc1C(c1ccccc1Cl)=NC2`: 0.02 mg/kg; for `Cc1nnc2n1-c1ccc(C#CCN3C(=O)CCc4ccccc43)cc1C(c1ccccc1F)=N[C@H]2C`: 0.1 mg/kg.

On to `Cc1nnc2n1-c1sc(C#CCn3c(=O)c4ccccc4c4ccccc4c3=O)cc1C(c1ccccc1Cl)=NC2`, for which the ED50 is 0.02 mg/kg. Same read-out and setting: the same measure for `Cc1nnc2n1-c1sc(C#CCN3C(=O)c4cccc5cccc3c45)cc1C(c1ccccc1Cl)=NC2`: 0.04 mg/kg. On the same count and under the same terms, under `Cc1nnc2n1-c1sc(C#CCn3c4c(c5ccccc53)CCCCC4)cc1C(c1ccccc1Cl)=NC2` stands 0.004 mg/kg; under `Cc1nnc2n1-c1sc(C#CCn3c4c(c5cc(Cl)ccc53)CCCCC4)cc1C(c1ccccc1Cl)=NC2`, 0.3 mg/kg. In the case of `Cc1nnc2n1-c1sc(C#CCOc3cccnc3)cc1C(c1ccccc1Cl)=NC2`, the ED50 turned out to be 0.2 mg/kg.

In the case of `Cc1nnc2n1-c1sc(C#CCn3c(=O)ccc4ccccc43)cc1C(c1ccccc1Cl)=NC2`, the ED50 is 0.02 mg/kg. As for `CCCCC/C(=C\C=C\C(=O)N[C@H](C)CCCc1cccnc1)c1ccc(OC)cc1`, the ED50 came out at 4 mg/kg. Same read-out and setting: under `Cc1nnc2n1-c1sc(C#CCn3c4ccccc4c4ccccc43)cc1C(c1ccccc1Cl)=NC2` stands 0.02 mg/kg.

For the compound `Cc1nnc2n1-c1ccc(C#CCN3C(=O)c4ccccc4C3=O)cc1C(c1ccccc1F)=NC2`, the ED50 was found to be 0.5 mg/kg. The same measure, in the same setting: under `Cc1nnc2n1-c1sc(C#CCn3c4ccccc4c(=O)c4ccccc43)cc1C(c1ccccc1Cl)=NC2` stands 0.02 mg/kg. Same read-out and setting: under `Cc1nnc2n1-c1ccc(C#CCCN3C(=O)c4ccccc4C3=O)cc1C(c1ccccc1F)=NC2` stands 0.3 mg/kg.

For the compound `Cc1nnc2n1-c1ccc(C#CCN3C(=O)c4cccc5cccc(c45)C3=O)cc1C(c1ccccc1Cl)=NC2`, the ED50 was 0.6 mg/kg. On to `Cc1nnc2n1-c1sc(C#CCn3c(=O)c4ccccc4c4ccccc43)cc1C(c1ccccc1Cl)=NC2C` (configuration not stated), for which the ED50 was determined as 0.03 mg/kg.

On to `Cc1nnc2n1-c1sc(C#CCn3c(O)nc4ccccc43)cc1C(c1ccccc1Cl)=NC2`, for which the ED50 was 0.2 mg/kg.

Consider `Cc1nnc2n1-c1sc(C#CCn3c(=O)n(C)c4ccccc43)cc1C(c1ccccc1Cl)=NC2`, for which the ED50 is 0.04 mg/kg.

For `Cc1nnc2n1-c1sc(C#CCn3c(=O)n(C)c(=O)c4ccccc43)cc1C(c1ccccc1Cl)=NC2`, the ED50 worked out at 0.02 mg/kg.

Take `C=C=Cn1c(=O)n(CC#Cc2cc3c(s2)-n2c(C)nnc2CN=C3c2ccccc2Cl)c2ccccc21`: the ED50 is 0.03 mg/kg. Still for that read-out and setting: under `Cc1nnc2n1-c1sc(C#CCN3CCc4ccccc4C3=O)cc1C(c1ccccc1Cl)=NC2` stands 0.03 mg/kg; under `Cc1nnc2n1-c1sc(C#CCN3C(=O)OCc4ccccc43)cc1C(c1ccccc1Cl)=NC2`, 0.08 mg/kg. The same measure, in the same setting: the same measure for `O=c1c2ccccc2c2ccccc2n1CC#Cc1cc2c(s1)-n1c(CO)nnc1CN=C2c1ccccc1Cl`: 0.3 mg/kg; for `Cc1nnc2n1-c1sc(C#CCn3c(=O)n(-c4ccccc4)c4ccccc43)cc1C(c1ccccc1Cl)=NC2`: 0.02 mg/kg; for `Cc1nnc2n1-c1ccc(C#CCN3C(=O)CSc4ccccc43)cc1C(c1ccccc1F)=NC2`: 0.3 mg/kg. Same read-out and setting: under `Cc1nnc2n1-c1sc(C#CCN3C(=O)NCc4ccccc43)cc1C(c1ccccc1Cl)=NC2` stands 0.05 mg/kg; under `Cc1nnc2n1-c1sc(C#CCN3C(=O)c4cccc5cccc(c45)C3=O)cc1C(c1ccccc1Cl)=NC2`, 0.03 mg/kg. Consider `Cc1nnc2n1-c1sc(C#CCn3ccc4ccccc4c3=O)cc1C(c1ccccc1Cl)=NC2`, for which the ED50 stood at 0.03 mg/kg. On to `Cc1nnc2n1-c1sc(C#CCC34CCCc5cccc(c53)NC4=O)cc1C(c1ccccc1Cl)=NC2` (configuration not stated), for which the ED50 was found to be 0.3 mg/kg. Still for that read-out and setting: the same measure for `Cc1nnc2n1-c1sc(C#CCN3C(=O)CCc4cc(Cl)cc(Cl)c43)cc1C(c1ccccc1Cl)=NC2`: 0.02 mg/kg. For `Cc1nnc2n1-c1sc(C#CCOc3ccccc3)cc1C(c1ccccc1Cl)=NC2`, the ED50 was 0.1 mg/kg. Same read-out and setting: under `Cc1nnc2n1-c1sc(C#CCn3c(=O)c4cc(Cl)ccc4c4ccc(Cl)cc43)cc1C(c1ccccc1Cl)=NC2` stands 0.03 mg/kg; under `Cc1nnc2n1-c1sc(C#CCn3ncc4ccccc43)cc1C(c1ccccc1Cl)=NC2`, 0.02 mg/kg; under `Cc1nnc2n1-c1sc(C#CCN3C(=O)Cn4ccc5c(Cl)ccc3c54)cc1C(c1ccccc1Cl)=NC2`, 0.003 mg/kg. Still for that read-out and setting: under `Cc1nnc2n1-c1sc(C#CCn3c(=O)n(CCN(C)C)c(=O)c4ccccc43)cc1C(c1ccccc1Cl)=NC2` stands 0.3 mg/kg; under `Cc1nnc2n1-c1sc(C#CCn3cnc4ccccc43)cc1C(c1ccccc1Cl)=NC2`, 0.1 mg/kg; under `Cc1nnc2n1-c1sc(CCC(=O)N3CCOCC3)cc1C(c1ccccc1Cl)=NC2` [APAFANT], 1.2 mg/kg.

Regarding `Cc1nnc2n1-c1sc(C#CCn3c4c(c5cc(Cl)ccc53)CCCC4)cc1C(c1ccccc1Cl)=NC2`, the ED50 is 0.04 mg/kg.

Take `Cc1nnc2n1-c1sc(C#CCN3C(=O)CC(C)(C)c4ccccc43)cc1C(c1ccccc1Cl)=NC2`: the ED50 turned out to be 0.03 mg/kg. Still for that read-out and setting: under `Cc1nnc2n1-c1sc(C#CCN3C(=O)COc4ccccc43)cc1C(c1ccccc1Cl)=NC2` stands 0.02 mg/kg; under `Cc1nnc2n1-c1sc(C#CCn3c(=O)c4ccccc4c4ccccc43)cc1C(c1ccccc1Cl)=NC2`, 0.01 mg/kg. Same read-out and setting: the same measure for `COc1cc2c(cc1OC)C(=O)N(CC#Cc1cc3c(s1)-n1c(C)nnc1CN=C3c1ccccc1Cl)CC2`: 0.05 mg/kg.

The subject of another assay is Cavia porcellus. Kind of assay: Inhibition of PAF-induced bronchoconstriction in guinea pig after oral administration after two-hour pretreatment time; No significant inhibition at 1 mg/kg. The assay is classed as functional, organism-based.
Settings: not given
On the set-up: dose 1 mg/kg.
For `Cc1nnc2n1-c1sc(I)cc1C(c1ccccc1Cl)=NC2C` (configuration not stated), the ID50 result was “inactive”. The same measure, in the same setting: the same measure for `Cc1nnc2n1-c1sc(C#CCn3c(=O)c4ccccc4c4ccccc43)cc1C(c1ccccc1Cl)NC2=O` (configuration not stated): “inactive”; for `Cc1nnc2n1-c1sc(I)cc1C(c1cc([N+](=O)[O-])ccc1Cl)=NC2`: “inactive”. The same measure, in the same setting: the same measure for `Cc1nnc2n1-c1sc(C#CCN3C(=O)CCc4ccccc43)cc1C(c1cc([N+](=O)[O-])ccc1Cl)=NC2`: “inactive”; for `Cc1nnc2n1-c1sc(I)cc1C(c1ccccc1Cl)=NC2`: “inactive”.

Target in the next assay: not listed separately
Kind of assay: PAF-antagonist activity determined in dog platelets by PAF-binding assay.
Settings: not given
Compound `CCCCC/C(=C\C=C\C(=O)N[C@H](C)CCCc1cccnc1)c1ccc(OC)cc1` gave a pIC50 of 7.40.

Values taken from ChEMBL document CHEMBL1125634, “Triazolobenzo- and triazolothienodiazepines as potent antagonists of platelet activating factor” (J Med Chem, 1991).
